# Measured values as given in ChEMBL document CHEMBL2146380, “Uncoupling and antioxidant effects of ursolic acid in isolated rat heart mitochondria” (J Nat Prod, 2011).
# Calls of active or inactive are those of the source. No cut-off for these calls is given here.
# What was measured:
# Assay type in all cases: functional
# Rattus norvegicus [1] = species on record: Rattus norvegicus; assay: Effect on basal respiration rate in Wistar rat heart mitochondrial respiratory chain using pyruvate and malate as substrate at 0.4 to 1.2 ng/mL; details: Mitochondria
# Method in brief: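 Clark-type electrode oxygen uptake at 37 C, pH 7.1 imidazole/taurine/MES medium with 3 mM KH2PO4, 0.1 μM free Ca2+. Substrates 6 mM pyruvate + 6 mM malate; compound at 0.4, 0.8, 1.2 ng/mL; State 2 (V0) rate registered, nmol O/min/mg protein.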
# [2] = (§1) Effect on mitochondrial respiratory chain in Wistar rat heart mitochondria assessed as increase in state 2 respiratory rate using pyruvate and malate as substrate
# Method in brief: (§2)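 Isolated male Wistar rat heart mitochondria at 0.5 mg protein/mL. O2 uptake was recorded by Clark electrode at 37 C in pH 7.1 imidazole/taurine/MES medium (3 mM KH2PO4, 0.1 μM free Ca2+). Substrates were 6 mM pyruvate + 6 mM malate, 12 mM succinate + 2 mM amytal, or 9 μM palmitoyl-L-carnitine + 0.24 mM malate. Sequence: State 2 (V0), then 1 mM ADP (State 3), then 32 μM cytochrome c. RCI = VADP/V0. Rates in nmol O/min/mg; n = 3–4.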
# Rattus norvegicus [3] = species on record: Rattus norvegicus; assay: as §1; method in brief: as §2
# Rattus norvegicus [4] = species on record: Rattus norvegicus; assay: Effect on mitochondrial respiratory chain in Wistar rat heart mitochondria assessed as state 2 respiratory rate per mg protein using succinate and amytal sodium as substrate at 1.6 ng/mL; method in brief: as §2
# Rattus norvegicus [5] = species on record: Rattus norvegicus; assay: Effect on mitochondrial respiratory chain in Wistar rat heart mitochondria assessed as state 2 respiratory rate per mg protein using succinate and amytal sodium as substrate at 5 ng/mL; method in brief: as §2
# Rattus norvegicus [6] = species on record: Rattus norvegicus; assay: Effect on mitochondrial respiratory chain in Wistar rat heart mitochondria assessed as state 2 respiratory rate using palmitoyl-L-carnitine and malate as substrate at 1.6 ng/mL; method in brief: as §2
# Rattus norvegicus [7] = species on record: Rattus norvegicus; assay: Effect on mitochondrial respiratory chain in Wistar rat heart mitochondria assessed as state 3 respiratory rate using pyruvate and malate as substrate at 5 ng/mL; method in brief: as §2
# Rattus norvegicus [8] = species on record: Rattus norvegicus; assay: Effect on mitochondrial respiratory chain in Wistar rat heart mitochondria assessed as state 3 respiratory rate using succinate and amytal sodium as substrate at 5 ng/mL; method in brief: as §2
# Rattus norvegicus [9] = species on record: Rattus norvegicus; assay: Effect on mitochondrial respiratory chain in Wistar rat heart mitochondria assessed as increase in state 2 respiration rate using pyruvate and malate as substrate at 50 to 200 ng/mL; method in brief: as §2
# Rattus norvegicus [10] = species on record: Rattus norvegicus; assay: Effect on mitochondrial respiratory chain in Wistar rat heart mitochondria assessed as increase in state 3 respiration rate using pyruvate and malate as substrate in presence ADP at 50 to 200 ng/mL; method in brief: as §2
# Rattus norvegicus [11] = species on record: Rattus norvegicus; assay: Effect on mitochondrial respiratory chain in Wistar rat heart mitochondria assessed as decrease in respiratory control index at 50 to 200 ng/mL; parameters: scale not given: the % may be the effect or the level left; method in brief: as §2
# Rattus norvegicus [12] = species on record: Rattus norvegicus; assay: Antioxidant activity in Wistar rat heart mitochondria assessed as reduction in H2O2 production at 5 ng/mL by Amplex red based fluorimetric analysis; parameters: scale not given: the % may be the effect or the level left
# Method in brief: (§3)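 Male Wistar rat heart mitochondria (0.25 mg/mL) incubated 7 min at 37 C in respiration medium with 6 mM each pyruvate and malate plus 16 ng/mL antimycin A. CCCP (1 μM) was the uncoupler reference. Then 5 μM Amplex Red and 2 U/mL horseradish peroxidase were added; fluorescence at ex 544/em 590 nm, calibrated with known H2O2; n = 3.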
# Rattus norvegicus [13] = species on record: Rattus norvegicus; assay: Antioxidant activity in Wistar rat heart mitochondria assessed as reduction in H2O2 production at 1.6 ng/mL by Amplex red based fluorimetric analysis; parameters: scale not given: the % may be the effect or the level left; method in brief: as §3
# Rattus norvegicus [14] = species on record: Rattus norvegicus; assay: Effect on mitochondrial respiratory chain in rat heart mitochondria assessed as stimulation of state 2 respiration rate 12.6 ng/mL
# Rattus norvegicus [15] = species on record: Rattus norvegicus; assay: Effect on mitochondrial respiratory chain in rat heart mitochondria assessed as stimulation of state 2 respiration rate 4.9 ng/mL
# Rattus norvegicus [16] = species on record: Rattus norvegicus; assay: Effect on mitochondrial respiratory chain in rat heart mitochondria assessed as stimulation of state 2 respiration rate 449 ng/mL
# Rattus norvegicus [17] = species on record: Rattus norvegicus; assay: Effect on mitochondrial respiratory chain in rat heart mitochondria assessed as stimulation of state 2 respiration rate 293 ng/mL
# Rattus norvegicus [18] = species on record: Rattus norvegicus; assay: Effect on mitochondrial respiratory chain in rat heart mitochondria assessed as stimulation of state 2 respiration rate 7 ng/mL
# Rattus norvegicus [19] = species on record: Rattus norvegicus; assay: Effect on mitochondrial respiratory chain in rat heart mitochondria assessed as stimulation of state 2 respiration rate 26 ng/mL
# Rattus norvegicus [20] = species on record: Rattus norvegicus; assay: Effect on mitochondrial respiratory chain in Wistar rat heart mitochondria assessed as increase in state 2 respiratory rate using palmitoyl-L-carnitine and malate as substrate at 5 ng/mL; method in brief: as §2
# Rattus norvegicus [21] = species on record: Rattus norvegicus; assay: Effect on mitochondrial respiratory chain in Wistar rat heart mitochondria assessed as increase in complex-1 dependent state 2 respiratory rate per mg protein using pyruvate and malate as substrate at 1.6 ng/mL; method in brief: as §2
# Rattus norvegicus [22] = species on record: Rattus norvegicus; assay: Effect on mitochondrial respiratory chain in Wistar rat heart mitochondria assessed as state 3 respiratory rate using palmitoyl-L-carnitine and malate as substrate at 5 ng/mL; method in brief: as §2
# Rattus norvegicus [23] = species on record: Rattus norvegicus; assay: Effect on mitochondrial respiratory chain in Wistar rat heart mitochondria assessed as increase in state 2 respiratory rate using palmitoyl-L-carnitine and malate as substrate at 1.6 ng/mL; method in brief: as §2
# Rattus norvegicus [24] = species on record: Rattus norvegicus; assay: Effect on mitochondrial respiratory chain in Wistar rat heart mitochondria assessed as increase in state 2 respiratory rate per mg protein using succinate and amytal sodium as substrate at 5 ng/mL; method in brief: as §2
# Rattus norvegicus [25] = species on record: Rattus norvegicus; assay: Effect on mitochondrial respiratory chain in Wistar rat heart mitochondria assessed as increase in state 2 respiratory rate per mg protein using succinate and amytal sodium as substrate at 1.6 ng/mL; method in brief: as §2
# Rattus norvegicus [26] = species on record: Rattus norvegicus; assay: Effect on mitochondrial respiratory chain in Wistar rat heart mitochondria assessed as increase in complex-1 dependent state 2 respiratory rate per mg protein using pyruvate and malate as substrate at 5 ng/mL; method in brief: as §2
# Rattus norvegicus [27] = species on record: Rattus norvegicus; assay: Effect on mitochondrial respiratory chain in Wistar rat heart mitochondria assessed as state 2 respiratory rate using palmitoyl-L-carnitine and malate as substrate at 5 ng/mL; method in brief: as §2
# Rattus norvegicus [28] = species on record: Rattus norvegicus; assay: Effect on mitochondrial respiratory chain in Wistar rat heart mitochondria assessed as respiratory rate per mg protein using pyruvate and malate as substrate (reference value: 52 +/- 7 nmol/min); method in brief: as §2
# Rattus norvegicus [29] = species on record: Rattus norvegicus; assay: Effect on mitochondrial respiratory chain in Wistar rat heart mitochondria assessed as respiratory rate per mg protein using pyruvate and malate as substrate in presence of ADP (reference value: 389+/-40 nmol/min); method in brief: as §2
# Rattus norvegicus [30] = species on record: Rattus norvegicus; assay: Effect on mitochondrial respiratory chain in Wistar rat heart mitochondria assessed as ratio of respiratory rate in presence of ADP and cytochrome C to respiratory rate in presence of ADP using pyruvate and malate as substrate (reference value: 1.6+/-0.2); method in brief: as §2
# Rattus norvegicus [31] = species on record: Rattus norvegicus; assay: Effect on mitochondrial respiratory chain in Wistar rat heart mitochondria assessed as respiratory control index using pyruvate and malate as substrate (reference value: 8.0+/-1.2); method in brief: as §2
# Rattus norvegicus [32] = species on record: Rattus norvegicus; assay: Effect on mitochondrial respiratory chain in Wistar rat heart mitochondria assessed as respiratory rate per mg protein using palmitoyl-L-carnitine and malate as substrate (reference value: 85+/-4 nmol/min); method in brief: as §2
# Rattus norvegicus [33] = species on record: Rattus norvegicus; assay: Effect on mitochondrial respiratory chain in Wistar rat heart mitochondria assessed as respiratory rate per mg protein using succinate and amytal sodium as substrate (reference value: 238+/-39 nmol/min); method in brief: as §2
# Rattus norvegicus [34] = species on record: Rattus norvegicus; assay: Effect on mitochondrial respiratory chain in Wistar rat heart mitochondria assessed as respiratory rate per mg protein using palmitoyl-L-carnitine and malate as substrate in presence of ADP (reference value: 436+/-54 nmol/min); method in brief: as §2
# Rattus norvegicus [35] = species on record: Rattus norvegicus; assay: Effect on mitochondrial respiratory chain in Wistar rat heart mitochondria assessed as respiratory rate per mg protein using succinate and amytal sodium as substrate in presence of ADP (reference value: 606+/-108 nmol/min); method in brief: as §2
# Rattus norvegicus [36] = species on record: Rattus norvegicus; assay: Effect on mitochondrial respiratory chain in Wistar rat heart mitochondria assessed as ratio of respiratory rate in presence of ADP and cytochrome c to respiratory rate in presence of ADP using succinate and amytal sodium as substrate (reference value: 1.8+/- 0.1); method in brief: as §2
# Rattus norvegicus [37] = species on record: Rattus norvegicus; assay: Effect on mitochondrial respiratory chain in Wistar rat heart mitochondria assessed as respiratory control index using succinate and amytal sodium as substrate (reference value: 2.5+/- 0.1); method in brief: as §2
# Rattus norvegicus [38] = species on record: Rattus norvegicus; assay: Effect on mitochondrial respiratory chain in Wistar rat heart mitochondria assessed as ratio of respiratory rate in presence of ADP and cytochrome c to respiratory rate in presence of ADP using palmitoyl-L-carnitine and malate as substrate (reference value: 1.3+/-0.1); method in brief: as §2
# Rattus norvegicus [39] = species on record: Rattus norvegicus; assay: Effect on mitochondrial respiratory chain in Wistar rat heart mitochondria assessed as respiratory control index using palmitoyl-L-carnitine and malate as substrate (reference value: 5.2+/-0.4); method in brief: as §2
# Rattus norvegicus [40] = species on record: Rattus norvegicus; assay: Effect on mitochondrial respiratory chain in Wistar rat heart mitochondria assessed as complex-1 dependent state 2 respiratory rate per mg protein using pyruvate and malate as substrate at 1.6 ng/mL; method in brief: as §2
# Rattus norvegicus [41] = species on record: Rattus norvegicus; assay: Effect on mitochondrial respiratory chain in Wistar rat heart mitochondria assessed as complex-1 dependent state 2 respiratory rate per mg protein using pyruvate and malate as substrate at 5 ng/mL; method in brief: as §2
smiles,measurement,setting,value
C[C@H]1[C@H](C)CC[C@]2(C(=O)O)CC[C@]3(C)C(=CC[C@@H]4[C@@]5(C)CC[C@H](O)C(C)(C)[C@@H]5CC[C@]43C)[C@H]12 [URSOLIC ACID],Activity,Rattus norvegicus [1],inactive
same,EC50,[2],4.1 ng/mL
same,Activity,Rattus norvegicus [3],Dose-dependent effect
same,Activity,Rattus norvegicus [4],279 nmol/min
same,Activity,Rattus norvegicus [5],299 nmol/min
same,Activity,Rattus norvegicus [6],90 nmol/min
same,Activity,Rattus norvegicus [7],inactive
same,Activity,Rattus norvegicus [8],inactive
same,Activity,Rattus norvegicus [9],40%
same,Activity,Rattus norvegicus [10],inactive
same,Activity,Rattus norvegicus [11],45%
same,Activity,Rattus norvegicus [12],55.6%
same,Activity,Rattus norvegicus [13],49.5%
same,Activity,Rattus norvegicus [14],11%
same,Activity,Rattus norvegicus [15],11%
same,Activity,Rattus norvegicus [16],11%
same,Activity,Rattus norvegicus [17],11%
same,Activity,Rattus norvegicus [18],11%
same,Activity,Rattus norvegicus [19],70%
same,Activity,Rattus norvegicus [20],10%
same,Activity,Rattus norvegicus [21],15%
same,Activity,Rattus norvegicus [22],inactive
same,Activity,Rattus norvegicus [23],10%
same,Activity,Rattus norvegicus [24],26%
same,Activity,Rattus norvegicus [25],17%
same,Activity,Rattus norvegicus [26],28%
same,Activity,Rattus norvegicus [27],92 nmol/min
same,Activity,Rattus norvegicus [28],61 nmol/min
same,Activity,Rattus norvegicus [29],374 nmol/min
same,Ratio,Rattus norvegicus [30],1.5
same,Ratio,Rattus norvegicus [31],4.8
same,Activity,Rattus norvegicus [32],82 nmol/min
same,Activity,Rattus norvegicus [33],238 nmol/min
same,Activity,Rattus norvegicus [34],403 nmol/min
same,Activity,Rattus norvegicus [35],599 nmol/min
same,Ratio,Rattus norvegicus [36],1.5
same,Ratio,Rattus norvegicus [37],2
same,Ratio,Rattus norvegicus [38],1.2
same,Ratio,Rattus norvegicus [39],4.4
same,Activity,Rattus norvegicus [40],70 nmol/min
same,Activity,Rattus norvegicus [41],78 nmol/min
